# Rows were chosen to be rich in hits. Some 1.9% of all compounds tested hit in one or more screens of this group.
# CHRM4 PAM: human M4 muscarinic receptor positive allosteric modulators, primary screen, CHO-K1 cells, Fluo-8 calcium fluorescence | Muscarinic acetylcholine receptor M4 (Homo sapiens), P08173 | CHO-K1 hM4/Gqi5, ACh EC20; 0% = ACh EC20, 100% = maximal ACh | activation, % at 3 µM | 0.4% of 360,000 active | AID 624126, 2012;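 active = activation above its plate's cutoff, the mean activation of sample wells plus 3 SD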
# M5 PAM: human M5 muscarinic receptor positive allosteric modulators, primary screen, CHO-K1 cells, Fluo-8 calcium fluorescence. activation, % at 3 µM. 0.3% of 360,000 active. AID 624038, 2012. CHO-K1 hM5, ACh EC20 PAM; 0% = ACh EC20, 100% = ACh EC100;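 active = activation above the run cutoff, the mean activation of all test compounds plus 3 SD, cut at about 18% in these data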
# Target sequence (P08912 whole entry, looked up): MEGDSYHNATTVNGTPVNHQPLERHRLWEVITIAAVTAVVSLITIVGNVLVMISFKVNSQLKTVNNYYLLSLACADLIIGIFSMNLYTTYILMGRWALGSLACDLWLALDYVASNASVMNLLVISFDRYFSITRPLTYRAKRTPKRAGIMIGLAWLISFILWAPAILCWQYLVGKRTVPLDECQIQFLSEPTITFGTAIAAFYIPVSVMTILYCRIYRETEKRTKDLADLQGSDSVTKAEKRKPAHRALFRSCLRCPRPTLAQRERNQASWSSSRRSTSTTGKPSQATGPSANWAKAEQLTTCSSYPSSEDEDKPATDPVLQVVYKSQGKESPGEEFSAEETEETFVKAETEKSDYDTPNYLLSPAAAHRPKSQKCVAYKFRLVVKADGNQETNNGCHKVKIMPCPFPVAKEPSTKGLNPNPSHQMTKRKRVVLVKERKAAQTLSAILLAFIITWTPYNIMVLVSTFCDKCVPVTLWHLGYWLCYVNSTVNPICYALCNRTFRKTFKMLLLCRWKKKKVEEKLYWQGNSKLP
#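 Assay system: CHO-K1 hM5 cells. Also added: acetylcholine at EC20 concentration, added after compound. Dosing: 3 µM, single dose. Times: compound preincubation 140 s before EC20 acetylcholine addition. Signal: Fluo-8 calcium fluorescence. Measure: % activation relative to EC20 and EC100 ACh responses. Repeats: singlicate, one well per test compound.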
# M4 antag: human M4 muscarinic receptor antagonists, primary screen, CHO cells, Fluo-8 calcium fluorescence. inhibition, % at 3 µM. 0.73% of 360,000 active. AID 624125, 2012. Muscarinic acetylcholine receptor M4 (Homo sapiens), P08173. CHO-hM4 cells, ACh EC80;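 active = inhibition above its plate's cutoff, the mean inhibition of sample wells plus 3 SD, cut at about 27% in these data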;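 also: 0% = acetylcholine EC80 with DMSO and 100% = DMSO without agonist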
# CHRM5 agonist: human M5 muscarinic receptor agonists, primary screen, CHO-K1 cells, Fluo-8 calcium fluorescence | AID 624037, 2012 | CHO-K1 hM5 cells; 0% DMSO wells, 100% maximal acetylcholine response | 0.19% of 360,000 active | activation, % at 3 µM | Muscarinic acetylcholine receptor M5 (Homo sapiens), P08912;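 active = activation above the run's mean over test compounds plus 3 SD, cut at about 23% in these data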;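 also: signal is peak over basal fluorescence ratio across the kinetic read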
# CHRM4 agonist: human M4 muscarinic receptor agonists, primary screen, CHO-K1 cells, Fluo-8 calcium fluorescence; Muscarinic acetylcholine receptor M4 (Homo sapiens), P08173; CHO-K1 hM4/Gqi5; vehicle 0%, full acetylcholine response 100%; activation, % at 3 µM; 0.14% of 360,000 active; AID 624127, 2012;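 active = activation above the run mean over all test wells plus 3 SD, cut at about 32% in these data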;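 also: peak over basal fluorescence ratio per well then scaled between controls; 0% = DMSO wells and 100% = acetylcholine at EC100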
# CHRM5 antagonist: human M5 muscarinic receptor antagonists, primary screen, CHO cells, Fluo-8 calcium fluorescence | CHO-hM5 cells, ACh EC80 | 0.59% of 360,000 active | AID 624040, 2012 | Muscarinic acetylcholine receptor M5 (Homo sapiens), P08912 | inhibition, % at 3 µM;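 active = inhibition above a per-plate cutoff, the mean of that plate's test compounds plus 3 SD, cut at about 27% in these data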;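 also: 0% = acetylcholine EC80 with DMSO and 100% = DMSO without agonist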
# * = called active by the depositor.
SMILES,CHRM4 PAM,M5 PAM,M4 antag,CHRM5 agonist,CHRM4 agonist,CHRM5 antagonist
CCOC(=O)C1(CCc2ccccc2)CCN(C2Cc3ccccc3C2)CC1,-13.3,-19.5,0.8,-9.6,3.4,40.5*
CCc1ccc2[nH]c(=O)c(C(c3nnnn3Cc3ccc(OC)cc3)N3CCOCC3)cc2c1 (stereo not drawn),38.9*,-3.8,5.2,0.6,2.1,-0.6
CCn1nc(C)c(Br)c1C(=O)Sc1ccccc1Cl,-2.9,-6.2,6.3,-2.0,-0.3,9.2
O=C(/C=C/c1ccccc1Cl)N1CCOCC1,2.0,-2.3,-4.7,1.0,1.8,4.6
Cc1ccccc1-c1cc(C(=O)NCc2cccc(C(F)(F)F)c2)nn1CC1CC(c2cccc([N+](=O)[O-])c2)=NO1 (stereo not drawn),3.4,-2.1,-1.1,-1.9,3.8,4.0
CC(C(=O)O)c1ccc(N2Cc3ccccc3C2=O)cc1 (stereo not drawn),-14.3,-16.5,40.2*,-0.8,0.7,8.6
COc1ccc(CNC(=O)C2CC(c3ccc(F)cc3)=NO2)cc1 (stereo not drawn),35.9*,-0.9,-0.6,-2.2,1.2,-7.9
CC1CCc2c(sc(/N=C/N(C)C)c2C#N)C1 (stereo not drawn),2.5,20.3*,-3.3,-5.6,-0.1,-10.2
CCN(CC)CCCN(C(=O)c1ccc(F)cc1)c1nc(-c2ccc(OC)cc2)cs1,58.6*,1.4,45.7*,-14.1,16.1,3.8
Cc1cc(C)n2nc(SCCOc3ccccc3)nc2n1,21.4*,3.4,-21.8,0.7,1.8,5.4
CCOCC(=O)Nc1cc(C(=O)OC)cc(C(=O)OC)c1,5.1,1.4,-4.4,1.0,1.0,-7.9
CN1CCC(=C2c3ccccc3CC(=O)c3sccc32)CC1,-17.0,-18.9,71.5*,0.5,5.9,98.1*
COc1cc(CCCN2C(N)=NC[C@H]2Cc2ccc(O)cc2)cc(OC)c1OC,14.3,18.1*,-9.2,-1.9,0.3,-6.7
O=C(NCCc1c[nH]c2ccccc12)OCCCCOC(=O)NCCc1c[nH]c2ccccc12,-9.8,-24.4,31.9*,5.0,20.0,10.2
Cc1cnc(CNC(=O)c2ccc(OC3CCN(C(=O)C4CC4)CC3)cc2)cn1,17.9,23.2*,-2.3,16.9,3.5,0.1
C=C(C)COc1ccc(-c2ncnc(C(F)(F)F)c2-c2ccc(OC)cc2)c(O)c1,-14.7,-14.2,25.2,-4.9,7.5,24.5
C=CC[n+]1ccc(/C=C2\C=Cc3cc(C)ccc3N2CC)c2ccccc21,-12.5,-17.5,15.2,1.0,4.5,35.0*
Cc1cc(-c2ccccc2)oc(=O)c1NC(=O)c1ccccc1,-3.6,-9.8,-3.5,-7.0,0.6,-8.0
CCOC(=O)c1sc(=S)n(-c2ccccc2)c1C,-6.3,-13.4,1.6,-8.2,6.1,15.8
O=S1(=O)CCS(=O)(=O)C1c1ccccc1,-1.1,20.2*,16.2,7.8,0.5,-8.0
CCOC(=O)C1(Cc2ccccc2)CCN(Cc2cn(CC(=O)OC)c3ccccc23)CC1,19.8*,3.1,-12.1,-5.1,4.1,-0.9
CC(=O)c1ccc(N2CCN(CC(O)COC(c3ccccc3)c3ccccc3)CC2)cc1 (stereo not drawn),-22.5,-15.4,40.5*,-7.5,6.1,16.9
Cc1cc(Cl)c(S(=O)(=O)N2CCSCC2)cc1OCC(N)=O,19.1*,-0.5,1.2,3.2,4.4,-15.5
C/C=C(/C)C(=O)OC1CC(C)(C)C[C@H]2C3=CC[C@@H]4[C@@]5(C)CCC(O[C@@H]6O[C@@H](C(=O)O)[C@@H](O)C(O[C@@H]7OC[C@H](O)[C@@H](O)[C@@H]7O[C@@H]7OC(CO)C(O)[C@@H](O)[C@@H]7O)C6O[C@@H]6OC(CO)C(O)C(O)C6O)[C@@](C)(CO)[C@@H]5CC[C@]4(C)[C@]3(C)CC(O)[C@@]12CO (stereo partly drawn),20.1,-5.6,25.9,-3.4,74.8*,10.0
Cc1ccc(Sc2c([N+](=O)[O-])c(C)nn2C)cc1,-63.0,-32.6,62.9*,-20.0,-0.4,27.8*
SMILES,CHRM4 PAM,M5 PAM,M4 antag,CHRM5 agonist,CHRM4 agonist,CHRM5 antagonist
CC(=O)c1cccc(OCC(=O)N(C)CC(=O)NCc2ccco2)c1,14.2,-1.3,-26.7,1.9,1.4,4.1
CC(C)CCn1c(=O)c2sccc2n2c(CCCC(=O)N3CCN(c4ccccn4)CC3)nnc12,-5.9,1.1,-6.6,0.4,2.7,-5.7
O=C(CCN1C(=O)S/C(=C/c2ccc(F)cc2)C1=O)Nc1ccc(O)c(C(=O)O)c1,-0.6,-3.6,10.4,-3.1,0.8,4.5
COc1ccc(NC(=O)CSc2nnc(NC(=O)c3ccc(S(=O)(=O)N4CCOCC4)cc3)s2)cc1,5.1,23.0*,22.9,7.4,0.8,15.5
COC(=O)c1ccccc1NC(=O)CSc1nc(C)cc(C)n1,-3.1,12.2,-8.2,3.7,0.9,-17.9
COc1ccccc1C(CC(=O)c1ccccc1)CC(=O)c1ccccc1,-8.1,-11.5,-6.7,-2.8,-0.1,-4.3
CCN1CCN(C(=O)C(=O)c2cn(CC(=O)N3CCCC3)c3ccccc23)CC1,5.2,-5.1,-6.8,-5.2,1.2,18.2
CC(C)N(Cc1nccn1C)C(=O)c1cc(COc2ccc(F)cc2Cl)on1,-7.3,-8.7,0.2,-5.1,4.0,30.8*
NC(=O)Cn1nnc(-c2ccccc2NC(=O)c2cnccn2)n1,3.3,35.0*,-5.0,-2.0,0.3,21.6
CN(C(=O)CSc1nc2ccccc2c(=O)n1-c1ccc(F)cc1)C1CCS(=O)(=O)C1 (stereo not drawn),3.8,3.0,-1.6,-0.5,1.9,1.7
CC(Oc1ccc(Cl)cc1)C(=O)NNC(=S)NC(=O)c1ccco1 (stereo not drawn),-9.9,-11.4,13.1,26.3*,63.4*,6.5
CC1=NOC(=O)/C1=C\c1ccc(-c2cccc(Cl)c2)o1,3.1,-4.7,53.6*,-1.0,5.8,19.4
CN1CCN(C2=CC3=CC(=C(C#N)C#N)CCC3CC2)CC1 (stereo not drawn),-31.4,-37.1,71.4*,491.5*,538.0*,72.4*
O=C(NC1CCCCC1)N1CCC(c2nc(-c3ccc(S(=O)(=O)N4CCCC4)cc3)no2)CC1,21.3,-0.7,1.5,3.8,2.3,-8.0
CCOC(=O)c1ccc(NC(=O)c2nc[nH]c2C(=O)NCCCNC(=O)c2[nH]cnc2C(=O)Nc2ccc(C(=O)OCC)cc2)cc1,4.2,7.9,-5.6,3.5,0.7,2.0
CCCOc1ccc(C(=O)NCCCn2ccnc2)cc1,-3.4,1.1,13.4,-3.0,1.1,-2.9
O=C(O)CNC(=O)c1ccc(NC(=O)/C(=C/c2ccccc2)NC(=O)c2ccccc2)cc1,4.6,-3.2,3.3,-3.1,0.0,4.8
